Here are results for 2 molecules from ChEMBL document CHEMBL4118021, “Studies of TAK1-centered polypharmacology with novel covalent TAK1 inhibitors” (Bioorg Med Chem, 2017).

The structures appear in SMILES notation. Calls of active or inactive are those of the source. No cut-off for these calls is given here.

Test [1] concerns the target Opioid growth factor receptor (Homo sapiens) (UniProt Q9NZT2). Briefly: Binding affinity to OGFR in human NCI-H358 cells at 1 uM by mass spectrometry based pull down assay. In kind it is cell-based.
For test [2], the target named is Apoptosis-inducing factor 1, mitochondrial (Homo sapiens) (UniProt O95831). Briefly: Binding affinity to AIFM1 in human NCI-H23 cells at 1 uM by mass spectrometry based pull down assay. The format is cell-based. A digest of the protocol:
(§1)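 NCI-H23 or NCI-H358 cells were grown and lysed. Lysates were incubated overnight at 4 °C with 1 μM biotinylated covalent probe or DMSO, then pulled down on streptavidin beads. Proteins were run on polyacrylamide gels and stained with Coomassie. Bands were excised, digested and identified by mass spectrometry.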

For test [3], the target named is Heterogeneous nuclear ribonucleoprotein Q (Homo sapiens) (UniProt O60506). As to the kind of experiment: Binding affinity to SYNCRIP in human NCI-H358 cells at 1 uM by mass spectrometry based pull down assay. The format is cell-based.
Sequence of Heterogeneous nuclear ribonucleoprotein Q (Homo sapiens) (O60506 whole entry): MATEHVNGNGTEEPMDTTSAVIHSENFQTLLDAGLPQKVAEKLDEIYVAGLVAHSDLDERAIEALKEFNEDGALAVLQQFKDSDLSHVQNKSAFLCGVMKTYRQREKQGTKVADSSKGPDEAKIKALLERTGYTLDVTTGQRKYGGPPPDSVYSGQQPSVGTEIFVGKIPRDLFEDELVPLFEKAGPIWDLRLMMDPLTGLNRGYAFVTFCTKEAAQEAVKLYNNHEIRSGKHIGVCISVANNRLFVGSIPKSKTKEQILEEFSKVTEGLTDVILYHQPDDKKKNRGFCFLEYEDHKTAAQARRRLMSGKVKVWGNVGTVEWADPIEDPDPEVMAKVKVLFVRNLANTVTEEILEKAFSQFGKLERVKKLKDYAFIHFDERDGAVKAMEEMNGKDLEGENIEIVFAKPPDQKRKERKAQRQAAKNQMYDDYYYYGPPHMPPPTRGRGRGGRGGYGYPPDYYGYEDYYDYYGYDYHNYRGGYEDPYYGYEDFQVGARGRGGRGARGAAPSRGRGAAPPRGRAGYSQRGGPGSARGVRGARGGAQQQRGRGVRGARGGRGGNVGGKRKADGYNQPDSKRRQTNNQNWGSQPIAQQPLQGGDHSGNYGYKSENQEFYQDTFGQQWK
For test [4], the target named is AP2-associated protein kinase 1 (Homo sapiens) (UniProt Q2M2I8). As to the kind of experiment: Binding affinity to AAK1 in human NCI-H358 cells at 1 uM by mass spectrometry based pull down assay. The format is cell-based. In a few lines:
as §1

In the next test the target is Vinculin (Homo sapiens) (UniProt P18206). As to the kind of experiment: Binding affinity to VCL in human NCI-H358 cells at 1 uM by mass spectrometry based pull down assay. The format is cell-based.
Test [5] has as its target Dolichyl-diphosphooligosaccharide--protein glycosyltransferase subunit 1 (Homo sapiens) (UniProt P04843). As to the kind of experiment: Binding affinity to RPN1 in human NCI-H23 cells at 1 uM by mass spectrometry based pull down assay. The format is cell-based.
Test [6] concerns the target 80S Ribosome (Homo sapiens) (UniProt P08865+P42677+P62753+P15880+P23396+P61247+P62701+P22090+P46782+P62081+P62241+P46781+P46783+P62280+P25398+P62277+P62263+P62841+P62244+P62249+P08708+P62269+P39019+P60866+P63220+P62266+P62847+P62851+P62854+P62979+P62857+P62273+P62861+P39023+P36578+P46777+Q02878+P18124+P62424+P62917+P32969+P27635+P62906+P62913+P30050+P26373+P40429+P50914+P61313+P18621+Q07020+Q02543+P84098+P46778+P35268+P62829+P62750+P83731+P61254+P61353+P46776+P46779+P47914+P62888+P62899+P62910+P49207+P42766+P18077+Q9Y3U8+P83881+P61927+P61513+P63173+P62891+P62945+P05388+P05386). Briefly: Binding affinity to RPL35A in human NCI-H23 cells at 1 uM by mass spectrometry based pull down assay. In kind it is cell-based.

Test [7] concerns the target Phosphatidylinositol 5-phosphate 4-kinase type-2 gamma (Homo sapiens) (UniProt Q8TBX8). As to the kind of experiment: Inhibition of PIP4K2C in human SKCO1 cells at 1 uM after 4 hrs using biotin labeled TLVIKEVSSEDIADMHSNLSNYHQYIVK probe by mass-spectrometric analysis relative to control. In kind it is cell-based.
Test [8] addresses Mast/stem cell growth factor receptor Kit (Homo sapiens) (UniProt P10721). Briefly: Inhibition of human KIT (571 to 952 residues) expressed in bacterial expression system assessed as enzyme activity at 1 uM by KINOMEScan assay relative to control. On the set-up: scale not given: the % may be the effect or the level left. In a few lines: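 In vitro ATP-site competition binding assay across a panel of 456 kinases, with compound tested at 1 and 10 μM.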

Sequence of AP2-associated protein kinase 1 (Homo sapiens) (Q2M2I8 whole entry, looked up): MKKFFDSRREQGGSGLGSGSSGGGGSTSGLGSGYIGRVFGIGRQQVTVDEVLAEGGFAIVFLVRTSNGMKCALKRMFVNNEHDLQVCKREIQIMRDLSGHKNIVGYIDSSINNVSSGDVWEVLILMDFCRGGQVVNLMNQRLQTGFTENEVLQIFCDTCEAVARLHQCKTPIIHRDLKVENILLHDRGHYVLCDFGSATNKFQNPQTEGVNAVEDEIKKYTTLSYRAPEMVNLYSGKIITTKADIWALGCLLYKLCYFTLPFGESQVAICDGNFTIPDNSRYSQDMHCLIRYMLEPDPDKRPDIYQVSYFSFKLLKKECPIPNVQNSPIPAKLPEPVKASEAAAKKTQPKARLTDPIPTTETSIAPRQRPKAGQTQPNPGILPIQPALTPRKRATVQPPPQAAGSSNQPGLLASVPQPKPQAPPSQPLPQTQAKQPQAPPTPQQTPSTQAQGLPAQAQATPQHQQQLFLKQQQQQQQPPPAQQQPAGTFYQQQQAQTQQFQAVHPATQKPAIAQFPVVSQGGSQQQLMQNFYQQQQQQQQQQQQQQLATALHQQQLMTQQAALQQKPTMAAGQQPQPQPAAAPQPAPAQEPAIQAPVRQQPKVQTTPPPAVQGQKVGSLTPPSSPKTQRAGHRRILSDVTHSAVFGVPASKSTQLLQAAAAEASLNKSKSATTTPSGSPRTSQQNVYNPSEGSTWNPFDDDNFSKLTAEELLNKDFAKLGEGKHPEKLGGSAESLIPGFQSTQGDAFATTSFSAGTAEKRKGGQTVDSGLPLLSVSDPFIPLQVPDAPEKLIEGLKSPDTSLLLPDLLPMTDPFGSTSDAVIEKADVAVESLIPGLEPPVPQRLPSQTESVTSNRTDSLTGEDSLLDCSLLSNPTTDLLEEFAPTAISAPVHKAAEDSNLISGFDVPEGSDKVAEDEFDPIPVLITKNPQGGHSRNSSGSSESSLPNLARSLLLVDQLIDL
Sequence of Dolichyl-diphosphooligosaccharide--protein glycosyltransferase subunit 1 (Homo sapiens) (P04843 whole entry): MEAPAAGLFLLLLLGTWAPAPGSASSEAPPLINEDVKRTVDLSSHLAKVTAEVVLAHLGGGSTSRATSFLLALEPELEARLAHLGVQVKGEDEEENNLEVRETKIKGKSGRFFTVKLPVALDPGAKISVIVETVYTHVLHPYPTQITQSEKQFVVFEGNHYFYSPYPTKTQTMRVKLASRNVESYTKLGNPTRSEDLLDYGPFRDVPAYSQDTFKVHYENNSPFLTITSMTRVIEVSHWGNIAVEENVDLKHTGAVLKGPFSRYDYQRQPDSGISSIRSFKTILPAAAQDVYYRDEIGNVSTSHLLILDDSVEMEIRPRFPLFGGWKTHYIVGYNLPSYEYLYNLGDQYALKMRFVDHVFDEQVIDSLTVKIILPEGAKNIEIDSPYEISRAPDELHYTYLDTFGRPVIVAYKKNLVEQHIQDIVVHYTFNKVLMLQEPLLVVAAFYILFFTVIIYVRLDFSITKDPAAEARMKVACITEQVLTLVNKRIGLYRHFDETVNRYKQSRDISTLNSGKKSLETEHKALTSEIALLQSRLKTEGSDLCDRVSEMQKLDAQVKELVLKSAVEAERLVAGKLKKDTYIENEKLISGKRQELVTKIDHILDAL
Sequence of Mast/stem cell growth factor receptor Kit (Homo sapiens) (P10721 whole entry, the tested form may be a part): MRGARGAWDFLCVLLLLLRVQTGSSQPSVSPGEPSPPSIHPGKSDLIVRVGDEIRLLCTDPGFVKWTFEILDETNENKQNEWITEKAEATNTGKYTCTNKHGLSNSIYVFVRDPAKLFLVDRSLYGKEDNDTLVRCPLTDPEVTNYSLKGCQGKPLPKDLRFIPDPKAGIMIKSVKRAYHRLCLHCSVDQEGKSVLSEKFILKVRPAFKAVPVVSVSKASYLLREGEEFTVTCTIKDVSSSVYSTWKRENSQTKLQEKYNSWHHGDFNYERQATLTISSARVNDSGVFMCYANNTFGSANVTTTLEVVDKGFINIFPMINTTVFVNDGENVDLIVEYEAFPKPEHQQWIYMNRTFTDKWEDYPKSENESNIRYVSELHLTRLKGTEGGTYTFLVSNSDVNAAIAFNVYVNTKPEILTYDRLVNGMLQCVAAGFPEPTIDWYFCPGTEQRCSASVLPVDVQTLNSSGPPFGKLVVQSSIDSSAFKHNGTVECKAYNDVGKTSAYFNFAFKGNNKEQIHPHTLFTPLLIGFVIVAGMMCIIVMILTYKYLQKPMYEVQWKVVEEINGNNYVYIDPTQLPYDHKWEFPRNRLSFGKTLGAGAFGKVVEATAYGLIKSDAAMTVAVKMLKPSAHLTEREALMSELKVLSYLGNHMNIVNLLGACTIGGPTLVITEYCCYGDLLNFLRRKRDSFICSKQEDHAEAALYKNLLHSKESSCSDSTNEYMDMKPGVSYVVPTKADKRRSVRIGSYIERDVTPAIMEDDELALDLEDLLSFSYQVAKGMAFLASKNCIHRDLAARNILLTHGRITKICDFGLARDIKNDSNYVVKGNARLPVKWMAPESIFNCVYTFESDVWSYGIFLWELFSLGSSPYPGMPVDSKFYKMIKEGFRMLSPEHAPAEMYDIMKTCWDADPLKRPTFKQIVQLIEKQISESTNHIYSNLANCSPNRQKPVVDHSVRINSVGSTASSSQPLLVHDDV
Sequence of Opioid growth factor receptor (Homo sapiens) (Q9NZT2 whole entry): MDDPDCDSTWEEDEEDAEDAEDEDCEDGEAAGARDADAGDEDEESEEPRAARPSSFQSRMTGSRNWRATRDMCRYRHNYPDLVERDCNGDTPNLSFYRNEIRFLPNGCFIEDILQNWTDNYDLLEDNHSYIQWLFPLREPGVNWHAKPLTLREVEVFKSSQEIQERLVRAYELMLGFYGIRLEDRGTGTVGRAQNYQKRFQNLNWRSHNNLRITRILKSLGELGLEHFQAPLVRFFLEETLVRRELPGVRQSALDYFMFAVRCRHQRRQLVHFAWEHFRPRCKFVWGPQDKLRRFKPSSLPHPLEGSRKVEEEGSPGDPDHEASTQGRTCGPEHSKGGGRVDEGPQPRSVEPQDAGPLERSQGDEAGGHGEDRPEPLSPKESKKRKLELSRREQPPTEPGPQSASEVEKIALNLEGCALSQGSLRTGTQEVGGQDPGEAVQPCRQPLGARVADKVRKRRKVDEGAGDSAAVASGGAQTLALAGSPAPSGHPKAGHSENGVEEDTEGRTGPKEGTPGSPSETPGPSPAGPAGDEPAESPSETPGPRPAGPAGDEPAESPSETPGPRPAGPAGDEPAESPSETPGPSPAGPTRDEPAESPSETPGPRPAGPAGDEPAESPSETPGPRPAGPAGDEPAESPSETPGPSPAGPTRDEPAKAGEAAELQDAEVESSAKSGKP
Sequence of Apoptosis-inducing factor 1, mitochondrial (Homo sapiens) (O95831 whole entry): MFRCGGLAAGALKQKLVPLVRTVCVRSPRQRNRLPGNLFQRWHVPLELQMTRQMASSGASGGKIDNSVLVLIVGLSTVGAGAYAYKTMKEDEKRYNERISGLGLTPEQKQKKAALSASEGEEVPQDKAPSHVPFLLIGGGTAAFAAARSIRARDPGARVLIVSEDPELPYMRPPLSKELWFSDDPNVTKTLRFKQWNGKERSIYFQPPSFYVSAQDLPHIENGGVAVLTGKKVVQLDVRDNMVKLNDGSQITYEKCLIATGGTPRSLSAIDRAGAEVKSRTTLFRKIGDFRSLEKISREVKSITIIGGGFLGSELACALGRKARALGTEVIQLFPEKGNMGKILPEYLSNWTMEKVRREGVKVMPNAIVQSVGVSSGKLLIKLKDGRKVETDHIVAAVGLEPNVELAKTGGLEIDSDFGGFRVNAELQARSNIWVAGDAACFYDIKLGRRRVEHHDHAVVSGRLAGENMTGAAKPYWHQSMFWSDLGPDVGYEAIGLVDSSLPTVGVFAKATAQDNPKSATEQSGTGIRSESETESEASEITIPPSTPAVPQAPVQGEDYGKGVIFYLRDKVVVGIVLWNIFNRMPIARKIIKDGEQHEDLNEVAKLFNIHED
Sequence of Phosphatidylinositol 5-phosphate 4-kinase type-2 gamma (Homo sapiens) (Q8TBX8 whole entry, the tested form may be a part): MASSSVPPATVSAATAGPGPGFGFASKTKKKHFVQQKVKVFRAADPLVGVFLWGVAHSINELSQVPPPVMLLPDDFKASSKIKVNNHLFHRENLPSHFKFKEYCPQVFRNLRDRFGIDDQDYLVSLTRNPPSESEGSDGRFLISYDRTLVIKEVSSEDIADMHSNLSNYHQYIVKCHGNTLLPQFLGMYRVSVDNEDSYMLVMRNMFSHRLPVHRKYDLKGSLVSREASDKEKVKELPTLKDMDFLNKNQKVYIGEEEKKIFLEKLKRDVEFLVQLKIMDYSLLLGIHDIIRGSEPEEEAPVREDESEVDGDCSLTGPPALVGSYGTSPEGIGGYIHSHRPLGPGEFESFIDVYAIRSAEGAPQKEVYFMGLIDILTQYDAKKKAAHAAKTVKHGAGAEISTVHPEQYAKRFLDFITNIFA

On to `C=CC(=O)Nc1ccccc1Nc1nc(Nc2ccc(N3CCN(CCOCCOCCOCCNC(=O)CCCC[C@@H]4SC[C@@H]5NC(=O)N[C@@H]54)CC3)cc2)ncc1Cl`, for which the outcome (in test [1]; in test [2]; in test [3]; in test [4]; on Vinculin (Homo sapiens); in test [5]) was Active. Moreover, the outcome in test [6] was Active.

For `COc1cc(O)c2c(c1)/C=C/C[C@H](O)[C@H](O)C(=O)/C=C\C[C@H](C)OC2=O`, in [7], the inhibition (commonly how much of the control response was suppressed) is 16.8%. Further, the Activity in test [8] was 20%.
